From PubChem
Rtt109 Vps75: inhibitors of C. albicans Rtt109/Vps75 HAT, primary screen, biochemical, ThioGlo CoA-SH fluorescence, plate reader; Histone acetyltransferase RTT109 (Candida albicans (strain SC5314 / ATCC MYA-2876)), …; purified Rtt109/Vps75, 4 h; inhibition, % at 34.9 µM; actives 0.16% (n = 330,000); AID 540336, 2011;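 active means inhibition of at least 50% in every replicate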
FAS-TE inh: FAS thioesterase domain inhibitors, primary screen, biochemical, fluorescence intensity, uHTS; Fatty acid synthase (Homo sapiens), P49327; recombinant FAS-TE, OMFH fluorogenic substrate, fluorescence endpoint; inhibition, % at 15 µM; actives 0.67% (n = 360,000);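 active means compounds whose normalised, plate-corrected inhibition of enzyme fluorescence in the single-dose primary screen is 50% or more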;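 further: 0% = DMSO with enzyme and 100% = substrate without enzyme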
HDAC3 inh: HDAC3 deacetylase inhibitors, primary screen, biochemical, fluorescence, cell-free homogeneous. recombinant HDAC3, fluorogenic peptide/trypsin coupled. inhibition, % at 8.3 µM. actives 0.15% (n = 320,000); in the data active means inhibition above about 26%, passing the limit was not always enough
UCH37 inh: inhibitors of human UCH37 deubiquitinase, primary screen, biochemical, Ub-AMC cleavage, fluorescence | actives 0.33% (n = 330,000) | Ubiquitin carboxyl-terminal hydrolase isozyme L5 (Homo sapiens), Q9Y5K5 | purified proteasome/UCH37 | inhibition, % (concentration not given with the values) | AID 588478, 2011;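 active means mean inhibition over replicate wells above about 20%, limit read from the data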;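 further: 0% = compound-free wells with enzyme and 100% = wells lacking proteasome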
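system = Proteasome-associated human UCH37 deubiquitinase | amount = 0.15 nM proteasome as dispensed | medium = pH 7.4 Tris-HCl (50 mM) with ovalbumin, ATP-MgCl2, DTT | incubation = 30 min preincubation with enzyme, 25 min cleavage at room temperature | detection = AMC fluorescence 355/460 nm | read-out basis = percent inhibition | controls = no-proteasome and no-compound wells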
M18AAP inhibitor: PfM18AAP inhibitors, malaria aminopeptidase, primary screen, biochemical, QFRET, recombinant enzyme; H-Glu-NHMec fluorogenic cleavage; inhibition, % at 7.35 µM; M18 aspartyl aminopeptidase (Plasmodium falciparum 3D7); actives 1.2% (n = 290,000);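 active means inhibition above the campaign mean inhibition over all tested compounds plus 3 SD, cut at about 28% in these data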;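 further: 0% = plate median of test compound wells and 100% = 2 mM ZnCl2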
ALR inh: inhibitors of human ALR sulfhydryl oxidase, primary screen, biochemical, H2O2 detection, HRP-luminol luminescence, single point. purified ALR, DTT oxidation. inhibition, % (no concentration beside the values). actives 3.8% (n = 290,000). AID 485317, 2010;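 active means mean replicate inhibition above about 79%, with every replicate also reaching it, limit read from the data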
The depositor's hits bear a star; ? = inconclusive; . = not tested or not shown. A selection: hits, their analogues and other compounds. The true share with any hit is near 4.6%.

SMILES	Rtt109 Vps75	FAS-TE inh	HDAC3 inh	UCH37 inh	M18AAP inhibitor	ALR inh
CC(=NNc1ncc(Cl)cc1Cl)c1ccc(C#N)cc1	.	.	.	-15.4	.	.
Cc1ccc(NC(=O)COC(=O)CSC(=S)N2CCOCC2)cc1	-11.6	1.1	7.2	3.4	6.3	98.3*
COC(=O)CC1(C(=O)OC)Oc2ccccc2C(=O)N1c1ccc(F)cc1F (centres undefined)	57.2*	-0.6	3.0	1.9	.	-4.9
Cc1ccc2occ(/C=N/NC(=O)c3ccc(O)cc3)c(=O)c2c1	2.7	15.4	81.6*	.	8.7	97.7*
CC(=O)Nc1ccc(NC(=O)CSCc2ccccc2Cl)cc1	-7.5	-0.6	-6.8	7.1	.	?
COc1ccc(NC2CCCN(C(=O)CSc3ccccc3)C2)cc1OC (centres undefined)	-5.0	-1.6	-8.8	1.4	3.8	-15.6
COc1ccc(/C=N/Nc2ccc([N+](=O)[O-])cc2)cc1Cn1cc([N+](=O)[O-])cn1	0.7	-6.0	2.1	.	11.3	4.6
Cc1csc(C(C#N)=NO)n1	.	.	.	6.0	.	.
Cc1nc2ccccn2c1C(=O)NNC(=S)Nc1ccccc1	1.8	-4.2	-0.1	2.1	17.3	96.5*
CCN(c1ccc(NC(=O)COC(=O)c2ccc3ccccc3n2)cc1)C(C)C	3.3	1.5	-2.8	0.9	5.8	96.0*
COc1ccc(CC(C)=NNC(=S)Nc2ccc(C(C)C)cc2)cc1	.	.	.	3.4	.	.
c1ccc(Oc2nc(N3CCOCC3)nc(N3CCOCC3)n2)cc1	3.4	-2.4	-3.0	-0.4	-9.9	88.2*
COc1cc(C=NNC(=O)c2cncc(Br)c2)cc([N+](=O)[O-])c1O	.	.	.	13.7	.	.
O=[N+]([O-])c1ccc(S(=O)(=O)NN=Cc2ccco2)cc1	.	.	.	1.6	.	.
CCN(CC)c1ccc(C(=O)c2ccccc2C(=O)O)c(O)c1	4.0	-9.1	4.2	20.3*	9.8	0.6
O=C(C1CCCC1)N1CCCC(Nc2ccccc2)C1 (centres undefined)	-5.0	-2.0	0.1	3.4	2.4	99.1*
COc1ccc(-c2nc3n(n2)C(c2ccccc2)C2=C(CCCC2=O)N3)cc1OC (centres undefined)	6.8	-5.7	0.2	-2.0	-0.4	96.7*
CN(C)c1ccc(C=NNC(=O)c2cccc3cc[nH]c23)cc1	.	.	.	-77.5	.	.
Cc1ccc(OCC(=O)NN=C/C=C/c2ccco2)cc1C	.	.	.	8.3	.	.
CCc1ccc(NC(=O)CC(C)=NNC(=O)COc2ccc(C)cc2Br)cc1	.	.	.	-1.0	.	.
CCS(=O)(=O)c1nn2c(N)c(/C=C3/C=CC(=O)C(OC)=C3)c(=O)nc2s1	2.1	-11.7	9.3	21.8*	20.5	99.9*
CC(=O)N1CCN(S(=O)(=O)c2cccc(C(=O)OCC(=O)N(Cc3ccccc3)C(C)(C)C)c2)CC1	7.7	4.6	-5.5	-2.6	.	0.6
CCCc1cc(C(=O)Nc2sc(C)c(C)c2C(=O)OCC)no1	-11.6	-0.9	.	-165.8	34.8*	.
CCOc1ccc(NC2CCN(C(C)=O)CC2)cc1	-0.7	-7.3	-4.9	1.2	4.5	90.9*
Cn1nc(-c2ccc(Cl)cc2)c2cc(C(=O)NC3CC3)sc21	-0.6	-5.6	-1.7	-2.7	-3.1	84.0*
Nn1cnnc1NN=Cc1ccc(F)cc1	.	.	.	1.5	.	.
CC(C)CC(NC(=O)c1ccccc1)C(=O)NN=Cc1ccco1 (centres undefined)	.	.	.	-1.5	.	.
